Reference: ChEMBL document CHEMBL1151198, “A new antimalarial quassinoid from Simaba orinocensis” (J Nat Prod, 2004)
Values after ≈ are worked out from the molar mass of the structure shown. Active and inactive are the calls of the source. The rule behind the calls is not given here.

What was measured:
Leishmania donovani = assay: Antileishmanial activity against Leishmania donovani promastigotes after 48 hrs by alamar blue assay; format: functional, organism-based
[1] = Specific index, ratio of IC50 for mouse RAW264.7 to IC50 for iNOS production in mouse RAW264.7
Outline: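 Index calculated as the MTT IC50 in RAW 264.7 cells divided by the iNOS IC50 in the same cells.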

RAW264.7 [2] = assay: Inhibition of iNOS production in LPS-activated mouse RAW264.7 cells after 20 hrs; format: functional, cell-based; conditions: RAW264.7, 20 h
Outline: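 iNOS assay in RAW 264.7 cells, with L-NMMA, APDC and dexamethasone as reference inhibitors. IC50 in µg/mL, mean ± SEM of three determinations.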

RAW264.7 [3] = assay: Cytotoxicity against mouse RAW264.7 cells after 2 days by MTT assay; format: cell-based; conditions: RAW264.7, 48 h
Outline: (§1)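 MTT viability assay, run on CHO-ICAM-1 cells and, separately, on RAW 264.7 cells. IC50 in µg/mL, mean ± SEM of three determinations.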

[4] = target: Intercellular adhesion molecule (ICAM-1), Integrin alpha-L/beta-2 (Homo sapiens, UniProt P05107+P05362+P20701); assay: Inhibition of LFA1/ICAM1-mediated adhesion of HL60 cells to CHO-ICAM1 cells; format: cell-based, HL-60
Sequence of Intercellular adhesion molecule (ICAM-1), Integrin alpha-L/beta-2 (P20701 whole entry): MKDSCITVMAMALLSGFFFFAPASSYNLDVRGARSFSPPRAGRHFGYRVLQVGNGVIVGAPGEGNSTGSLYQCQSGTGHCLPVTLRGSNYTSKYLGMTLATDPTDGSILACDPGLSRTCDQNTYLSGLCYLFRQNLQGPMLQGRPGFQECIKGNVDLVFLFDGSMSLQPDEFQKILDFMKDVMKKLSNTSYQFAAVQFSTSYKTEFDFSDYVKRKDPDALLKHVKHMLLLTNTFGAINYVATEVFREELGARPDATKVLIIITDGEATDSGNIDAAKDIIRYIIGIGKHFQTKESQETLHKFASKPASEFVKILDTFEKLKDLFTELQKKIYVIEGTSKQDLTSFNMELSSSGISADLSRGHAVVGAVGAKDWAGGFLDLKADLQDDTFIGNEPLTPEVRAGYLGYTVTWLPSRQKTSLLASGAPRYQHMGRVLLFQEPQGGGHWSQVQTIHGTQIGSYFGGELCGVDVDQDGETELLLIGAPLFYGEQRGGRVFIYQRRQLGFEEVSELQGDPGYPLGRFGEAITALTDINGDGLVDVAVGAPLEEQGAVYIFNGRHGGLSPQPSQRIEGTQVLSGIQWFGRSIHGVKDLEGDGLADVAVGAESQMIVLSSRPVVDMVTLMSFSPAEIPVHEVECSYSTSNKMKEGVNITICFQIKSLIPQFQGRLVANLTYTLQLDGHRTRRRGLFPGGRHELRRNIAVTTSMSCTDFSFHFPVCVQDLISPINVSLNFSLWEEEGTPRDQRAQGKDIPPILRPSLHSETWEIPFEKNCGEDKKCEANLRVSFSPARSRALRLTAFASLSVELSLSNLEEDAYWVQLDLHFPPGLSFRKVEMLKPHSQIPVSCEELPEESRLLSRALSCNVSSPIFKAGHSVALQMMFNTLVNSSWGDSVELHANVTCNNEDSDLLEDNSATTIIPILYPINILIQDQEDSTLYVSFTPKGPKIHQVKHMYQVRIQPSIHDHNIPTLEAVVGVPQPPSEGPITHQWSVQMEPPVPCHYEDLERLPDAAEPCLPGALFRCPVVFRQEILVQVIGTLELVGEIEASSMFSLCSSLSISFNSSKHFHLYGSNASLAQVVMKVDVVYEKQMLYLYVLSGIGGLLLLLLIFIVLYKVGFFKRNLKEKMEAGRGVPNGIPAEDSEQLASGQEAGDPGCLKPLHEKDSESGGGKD
Sequence of Intercellular adhesion molecule (ICAM-1), Integrin alpha-L/beta-2 (P05362 whole entry): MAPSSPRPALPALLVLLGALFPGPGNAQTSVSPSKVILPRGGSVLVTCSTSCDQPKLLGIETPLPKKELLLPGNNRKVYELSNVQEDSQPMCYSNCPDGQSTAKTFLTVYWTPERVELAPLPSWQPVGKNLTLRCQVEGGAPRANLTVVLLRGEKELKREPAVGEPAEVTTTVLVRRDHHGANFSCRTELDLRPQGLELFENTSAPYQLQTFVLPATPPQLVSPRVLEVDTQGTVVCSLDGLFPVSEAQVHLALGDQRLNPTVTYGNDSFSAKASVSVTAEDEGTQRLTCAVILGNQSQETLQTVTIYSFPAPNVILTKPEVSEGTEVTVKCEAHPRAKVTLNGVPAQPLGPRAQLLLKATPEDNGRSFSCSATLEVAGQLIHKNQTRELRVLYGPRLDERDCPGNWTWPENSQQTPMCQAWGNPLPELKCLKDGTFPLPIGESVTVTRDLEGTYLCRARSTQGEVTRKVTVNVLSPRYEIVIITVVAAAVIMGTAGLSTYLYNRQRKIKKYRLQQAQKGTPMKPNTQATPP
Sequence of Intercellular adhesion molecule (ICAM-1), Integrin alpha-L/beta-2 (P05107 whole entry): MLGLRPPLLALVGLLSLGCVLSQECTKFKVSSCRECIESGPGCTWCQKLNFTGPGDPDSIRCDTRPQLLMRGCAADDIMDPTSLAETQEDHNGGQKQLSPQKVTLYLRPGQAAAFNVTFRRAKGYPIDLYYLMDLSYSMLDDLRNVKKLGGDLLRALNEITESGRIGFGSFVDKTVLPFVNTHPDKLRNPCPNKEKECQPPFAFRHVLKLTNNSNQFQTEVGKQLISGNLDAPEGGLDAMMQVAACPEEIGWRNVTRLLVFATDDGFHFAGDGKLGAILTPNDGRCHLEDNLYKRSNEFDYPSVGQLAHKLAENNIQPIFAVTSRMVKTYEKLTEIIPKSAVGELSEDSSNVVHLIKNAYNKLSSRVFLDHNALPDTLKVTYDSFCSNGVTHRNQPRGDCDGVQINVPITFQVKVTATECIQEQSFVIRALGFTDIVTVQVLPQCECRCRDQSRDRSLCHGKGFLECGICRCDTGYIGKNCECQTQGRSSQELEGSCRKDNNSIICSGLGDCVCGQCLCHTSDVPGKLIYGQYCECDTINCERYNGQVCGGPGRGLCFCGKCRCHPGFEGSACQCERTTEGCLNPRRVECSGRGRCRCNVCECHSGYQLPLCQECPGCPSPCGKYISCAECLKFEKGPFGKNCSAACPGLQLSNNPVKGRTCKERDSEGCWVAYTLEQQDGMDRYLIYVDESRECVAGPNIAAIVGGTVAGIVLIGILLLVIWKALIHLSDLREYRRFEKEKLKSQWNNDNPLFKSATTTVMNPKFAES
Outline: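 Secondary LFA-1/ICAM-1-mediated adhesion assay using HL-60 cells and CHO-ICAM-1 cells, with cytochalasin B as standard. IC50 in µg/mL, mean ± SEM of three determinations.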

[5] = target: Intercellular adhesion molecule (ICAM-1), Integrin alpha-L/beta-2 (Homo sapiens) (UniProt P20701+P05362+P05107); assay: Inhibition of LFA1/ICAM1-mediated HL60 cell aggregation; format: cell-based; conditions: HL-60
Outline: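 Primary screen for LFA-1/ICAM-1-mediated cell aggregation run together with an XTT cell-proliferation read-out. Aggregation potency is reported as a minimum inhibitory concentration in µg/mL.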

[6] = Specific index, ratio of IC50 for human HL60 cells to MIC for LFA1/ICAM1; format: functional, HL-60
Outline: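 Index calculated as XTT-assay IC50 (µg/mL) divided by the MIC from the LFA-1/ICAM-1-mediated aggregation primary screen (µg/mL). XTT IC50 values are given as mean ± SEM of three determinations.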

[7] = Specific index, ratio of IC50 for CHO cells to IC50 for LFA1/ICAM1
Outline: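 Ratio of the MTT IC50 against CHO-ICAM-1 cells to the IC50 from the secondary LFA-1/ICAM-1-mediated adhesion assay, in which HL-60 cells adhere to CHO-ICAM-1 cells. IC50 values are in µg/mL, as mean ± SEM of three determinations.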

CHO = assay: Cytotoxicity against CHO cells transfected with ICAM1 by MTT assay; format: cell-based; conditions: Cricetulus griseus; outline: as §1
HL-60 = assay: Cytotoxicity against human HL60 cells by XTT assay; format: cell-based
Outline: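 XTT proliferation read-out combined with the primary assay for inhibitors of LFA-1/ICAM-1-mediated cell aggregation. IC50 in µg/mL, mean ± SEM of three determinations.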

[8] = Selectivity index, ratio of IC50 for african green monkey (Cercopithecus aethiops) Vero cells to IC50 for chloroquine-sensitive Plasmodium falciparum D6; format: toxicity, cell-based; conditions: read-out: Ratio IC50
Plasmodium falciparum = assay: Antimalarial activity against chloroquine-resistant Plasmodium falciparum W2 by LDH assay; format: functional, organism-based
[9] = Selectivity index, ratio of IC50 for african green monkey (Cercopithecus aethiops) Vero cells to IC50 for chloroquine-resistant Plasmodium falciparum W2; format: toxicity, cell-based; conditions: read-out: Ratio IC50
Vero = assay: Cytotoxicity against african green monkey kidney Vero cells; format: cell-based; conditions: Chlorocebus sabaeus
HeLa [10] = assay: Inhibition of protein synthesis in human HeLa cells at 10 uM by [35S]methionine metabolic labeling study; format: functional
HeLa [11] = assay: Inhibition of protein synthesis in human HeLa cells assessed as translation at 10 uM by [35S]methionine metabolic labeling study; format: functional; set-up: scale not given: the % may be the effect or the level left
[12] = Inhibition of protein biosynthesis in mouse Krebs cells assessed as firefly luciferase activity at 10 uM after 1 hr by translation assay relative to control; format: functional
Outline: (§2)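 In vitro Krebs cell translation system read by firefly and renilla luciferase. Compounds at 10 or 2 µM; anisomycin 10 µM as reference and 0.5% DMSO as vehicle control. Values are average luciferase activity relative to control.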

HeLa [13] = assay: Inhibition of translation in human HeLa cells at 10 uM by 35S-methionine metabolic labeling study; format: functional, cell-based
[14] = Inhibition of protein biosynthesis in mouse Krebs cells assessed as renilla luciferase activity at 10 uM after 1 hr by translation assay relative to control; format: functional; outline: as §2

Work on `N=C(N)c1ccc(OCCCCCOc2ccc(C(=N)N)cc2)cc1` [PENTAMIDINE] yielded an IC50 (Leishmania donovani) of 1.6 µg/mL (≈ 4.7 µM) and an IC90 (Leishmania donovani) of 3.5 µg/mL (≈ 10.3 µM).

With `C[C@@H]1[C@H](O)[C@@H](C)/C=C/C=C/C=C/C=C/C=C/C=C/C=C/[C@H](O[C@@H]2O[C@H](C)[C@@H](O)[C@H](N)[C@@H]2O)C[C@@H]2O[C@](O)(C[C@@H](O)C[C@@H](O)[C@H](O)CC[C@@H](O)C[C@@H](O)CC(=O)O[C@H]1C)C[C@H](O)[C@H]2C(=O)O` [AMPHOTERICIN B] the IC50 (Leishmania donovani) was 1.1 µg/mL (≈ 1.19 µM) and the IC90 (Leishmania donovani) was 2.1 µg/mL (≈ 2.27 µM).

Work on `N.S=C(S)N1CCCC1` [PYRROLIDINE DITHIOCARBAMIC ACID, AMMONIUM SALT] yielded a Ratio [1] of less than 0.02, an IC50 (RAW264.7 [2]) of 21 µg/mL and an IC50 (RAW264.7 [3]) of less than 0.4 µg/mL.

For `C=C1[C@@H](C)[C@H]2[C@H](Cc3ccccc3)NC(=O)[C@]23OC(=O)/C=C/[C@H](O)CCC[C@@H](C)C/C=C/[C@H]3[C@@H]1O` [CYTOCHALASIN B], the IC50 [4] was 14.8 µM, the MIC [5] was 2.3 µg/mL (≈ 4.8 µM) and the Ratio [6] was 17.2. The Ratio [1] was 1.1, the IC50 (RAW264.7 [2]) was 5.6 µg/mL (≈ 11.7 µM) and the IC50 (RAW264.7 [3]) was 6.5 µg/mL (≈ 13.6 µM). For the same molecule, the Ratio [7] was 0.04, the IC50 (CHO) was 0.26 µg/mL (≈ 0.542 µM) and the IC50 (HL-60) was 40 µg/mL (≈ 83.4 µM).

`C[C@@H]1CC[C@H]2[C@@H](C)C(=O)O[C@@H]3O[C@@]4(C)CC[C@@H]1[C@]32OO4` [ARTEMISININ] gave a selectivity ratio [8] greater than 699, an IC50 (Plasmodium falciparum) of 0.0085 µg/mL (≈ 0.0301 µM) and an IC50 (Leishmania donovani) of 36 µg/mL (≈ 128 µM). It also gave an IC90 (Leishmania donovani) greater than 50 µg/mL, a selectivity ratio [9] greater than 1180 and an IC50 (Vero) greater than 10 µg/mL.

With `COc1ccc(C[C@H]2NC[C@H](O)[C@H]2OC(C)=O)cc1` [ANISOMYCIN] the inhibition at 10 µM (HeLa [10]) was 98.5%, the Activity (HeLa [11]) was 0% and the Activity [12] was less than 0.01. For the same molecule, the Activity (HeLa [13]) was “Active” and the Activity [14] was less than 0.01.
